This is an account of results in ChEMBL document CHEMBL1121686 (J Med Chem, 1981).

The species entered for data set [1] is Rattus norvegicus. The data set is described as follows: (§1) Percent total excretion of 3-methoxyacetaminophen glucuronide. The data set is classed as functional. In outline:
(§2)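 Urine was collected for 48 h from dosed rats or mice kept in metabolic cages. It was filtered (0.5 μm) and separated by reverse-phase HPLC at 2 mL/min, starting in phosphate-buffered solvent at pH 7.2. After a 4 min delay, methanol was raised linearly to 50% over 18 min. Detection was at 254 and 280 nm. Each metabolite was quantified from peak area using response factors from standards and expressed as % of total excreted metabolites.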

Data set [2] in a line: (§3) Percent total excretion of N-methoxyacetaminophen glucuronide. The data set is classed as ADME. In outline:
as §2

Data set [3] is described as follows: (§4) Percent total excretion of acetaminophen glucuronide. The data set is classed as ADME. In outline:
as §2

Data set [4] concerns Rattus norvegicus. Description: The compound tested for toxicity in liver against male rat after intraperitoneal administration of 1.0 mmol/kg. The data set is classed as organism-based. The settings on record: in vivo, ip. In outline: (§5)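 Young adult male Sprague-Dawley rats dosed intraperitoneally at 1.0 or 2.0 mmol/kg in aqueous solution. Animals were kept in metabolic cages with food and water ad libitum, and urine was collected over 48 h. Liver and kidney were examined histologically at 48 h. Liver was graded as vacuolation (1+) or centrilobular necrosis (2+, 3+, 4+); kidney was graded as deep cortical tubular necrosis.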

For data set [5], the species on record is Rattus norvegicus. Description: (§6) Percent total excretion of N-methoxyacetaminophen sulfate. The data set is classed as functional. In outline: as §2
Data set [6] deals with Rattus norvegicus. Description: The compound tested for toxicity in kidney against male rat after intraperitoneal administration of 2.0 mmol/kg; Positive. The data set is classed as organism-based. As to conditions: in vivo, ip. In outline: as §5
For data set [7], the species on record is Rattus norvegicus. The data set is described as §4. The data set is classed as functional. In outline:
as §2

For data set [8], the species on record is Rattus norvegicus. The data set is described as follows: Percent total excretion of acetaminophen cysteine conjugate. The data set is classed as functional. In outline: as §2
Data set [9] can be described thus: (§7) Percent total excretion of 3-(thiomethyl)acetaminophen sulfate. The data set is classed as ADME. In outline: as §2
The species named for data set [10] is Rattus norvegicus. Description: Percent total excretion of acetaminophen sulfate. The data set is classed as functional. In outline:
as §2

The nature of data set [11]: as §1. The data set is classed as ADME. In outline: as §2
The subject of data set [12] is Mus musculus. Description: Percent dose excreted in 0-48 hours administered ip to male mouse. The data set is classed as ADME, organism-based. The settings on record: in vivo. In outline:
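Young adult male Swiss mice, previously housed on pine wood-chip bedding, received N-hydroxyacetaminophen in aqueous solution i.p. at 2.0 mmol/kg. They were then kept in metabolic cages with standard feed and water ad libitum. Urine was collected for 48 h and analysed by gradient reverse-phase HPLC, with peak areas calibrated against standard solutions.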

Data set [13] is described as follows: (§8) Percent total excretion of acetaminophen-mercapturic acid. The data set is classed as ADME. In outline:
as §2

Data set [14] relates to Rattus norvegicus. Description: The compound tested for toxicity in kidney against male rat after intraperitoneal administration of 1.0 mmol/kg. As to conditions: in vivo, ip. The data set is classed as organism-based. In outline: as §5
For data set [15], the species on record is Rattus norvegicus. The description is as §7. The data set is classed as functional. In outline: as §2
The species named for data set [16] is Rattus norvegicus. Description: (§9) Percent total excretion of 3-(thiomethyl)acetaminophen glucuronide. The data set is classed as functional. In outline:
as §2

In data set [17] the test system is Rattus norvegicus. Description: (§10) Percent dose excreted in 0-48 hours administered ip to male rat. The data set is classed as functional. In outline:
(§11)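 Young adult male Sprague-Dawley rats were dosed i.p. with N-hydroxyacetaminophen in aqueous solution at 1.0 and 2.0 mmol/kg. Animals were held in metabolic cages with standard feed and water ad libitum, and urine was collected over 48 h. Quantitation was by gradient HPLC, using response factors from standard solutions.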

Data set [18] has as its system Mus musculus. Description: The compound tested for toxicity in liver against male mouse after intraperitoneal administration of 2.0 mmol/kg. The settings on record: in vivo, ip.
The test system of data set [19] is Rattus norvegicus. The description is as §10. The data set is classed as ADME, organism-based. As to conditions: in vivo. In outline:
as §11

Data set [20] concerns Mus musculus. Description: The compound tested for toxicity in kidney against male mouse after intraperitoneal administration of 2.0 mmol/kg. The data set is classed as organism-based. The settings on record: in vivo, ip. In outline: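 Young adult male Swiss mice given a single intraperitoneal dose of 2.0 mmol/kg in aqueous solution. Animals were held in metabolic cages with standard feed and water ad libitum, and urine was collected for 48 h. At 48 h, liver and kidneys were taken for histology. Liver was scored as vacuolation (1+) or centrilobular necrosis (2+ to 4+); kidney was scored as deep cortical tubular necrosis.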

The species entered for data set [21] is Rattus norvegicus. Description: (§12) Percent total excretion of acetaminophen. The data set is classed as functional. In outline: as §2
Data set [22] can be described thus: as §12. The data set is classed as ADME. In outline:
as §2

For data set [23], the species on record is Rattus norvegicus. The description is as §8. The data set is classed as functional. In outline: as §2
A short description of data set [24]: as §9. The data set is classed as ADME. In outline: as §2
The species entered for data set [25] is Rattus norvegicus. Described as §3. The data set is classed as functional. In outline:
as §2

Data set [26] deals with Rattus norvegicus. The data set is described as follows: The compound tested for toxicity in liver against male rat after intraperitoneal administration of 2.0 mmol/kg. The data set is classed as organism-based. As to conditions: in vivo, ip. In outline: as §5
A short description of data set [27]: as §6. The data set is classed as ADME. In outline:
as §2

In data set [28] the test system is Mus musculus. Description: The compound tested for toxicity in kidney against female mouse after intravenous administration of 2.0 mmol/kg; Normal. The data set is classed as organism-based. As to conditions: in vivo. In outline: (§13)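 Young adult female Swiss mice, previously housed on pine wood-chip bedding. The sodium salt was given in aqueous solution at 2.0 mmol/kg intravenously or 10 mmol/kg intragastrically. Animals were housed in metabolic cages with feed and water ad libitum for 48 h, with urine collected throughout. At 48 h, liver and kidneys were assessed histologically. Liver was graded as vacuolation (1+) or centrilobular necrosis (2+ to 4+); kidney was graded as deep cortical tubular necrosis.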

Data set [29] can be described thus: Percent of total excretion of 3-(thiomethyl)acetaminophen glucuronide. The data set is classed as ADME. In outline:
as §2

Data set [30] is described as follows: Percent of total excretion of N-methoxyacetaminophen glucuronide. The data set is classed as ADME. In outline:
as §2

Data set [31] can be described thus: Percent of total excretion of acetaminophen glucuronide. The data set is classed as ADME. In outline: as §2
The nature of data set [32]: Percent of total excretion of acetaminophen sulfate. The data set is classed as ADME. In outline: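 Rats (male Sprague-Dawley, 1.0 or 2.0 mmol/kg ip) and Swiss mice (males 2.0 mmol/kg ip; females 2.0 mmol/kg iv or 10 mmol/kg intragastric) dosed in aqueous solution. Urine was collected over 0–48 h in metabolic cages. Filtered urine went through gradient HPLC (pH 7.2 buffer, 0→50% methanol; 254/280 nm), quantified against standard peak-area response factors. Values are % of total excreted metabolites.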

A short description of data set [33]: Percent of total excretion of acetaminophen-mercapturic acid. The data set is classed as ADME. In outline: as §2
In data set [34] the test system is Mus musculus. The data set is described as follows: The compound tested for toxicity in liver against female mouse after intravenous administration of 2.0 mmol/kg; signifies centrilobular necrosis of liver. The data set is classed as organism-based. As to conditions: in vivo. In outline:
as §13

A short description of data set [35]: Percent of total excretion of N-methoxyacetaminophen sulfate. The data set is classed as ADME. In outline: as §2
Data set [36] in a line: Percent of total excretion of 3-methoxyacetaminophen glucuronide. The data set is classed as ADME. In outline: as §2
The nature of data set [37]: Percent of total excretion of acetaminophen. The data set is classed as ADME. In outline: as §2
The subject of data set [38] is Mus musculus. The data set is described as follows: The compound tested for toxicity in kidney against female mouse after intragastric administration of 10.0 mmol/kg; Normal. As to conditions: in vivo.
Data set [39] in a line: Percent of total excretion of N-hydroxyacetaminophen sulfate. The data set is classed as ADME. In outline:
as §2

Data set [40] can be described thus: Percent of total excretion of 3-(thiomethyl)acetaminophen sulfate. The data set is classed as ADME. In outline:
as §2

Data set [41] is described as follows: Percent of total excretion of N-hydroxyacetaminophen glucuronide. The data set is classed as ADME. In outline: as §2
Data set [42] can be described thus: Percent of total excretion of acetaminophen cysteine conjugate. The data set is classed as ADME. In outline:
as §2

Data set [43] has as its system Mus musculus. Description: The compound tested for toxicity in liver against female mouse after intragastric administration of 10 mmol/kg; signifies centrilobular necrosis of liver. As to conditions: in vivo, po. The data set is classed as organism-based. In outline:
as §13

Several values for one entry are separate records, joined by “and”; a condition that tells them apart may be missing. Identical values can stand only once.

On to `CC(=O)N(O)c1ccc(O)cc1`, for which the Total excretion was 0% in data set [1]; 2.3% and 3.4% in data set [2]; 18% and 25.9% in [3]; 8.1% in [5]; 10.8% in [7]; 0% in [8]. Further, the Total excretion in data set [9] was 9% and 15.9%; in data set [10], 51.3%; in data set [11] it was 0%; in data set [13] it was 13.2% and 6.1%; in [15] it was 5.1%; in [16] it was 1.9%. Besides, the Total excretion is 7% in data set [21]; 5% and 4.5% in [22]; 14.5% in data set [23]; 2% and 4.1% in data set [24]; 1.5% in data set [25]; 2.7% and 3% in data set [27]. Besides, the Toxicity in data set [4] is on record as 0; in data set [6], “Positive”; in data set [14], 0; in data set [18] it was 2; in data set [20], 0; in data set [26], 0. Further, the Dose was found to be 41.5% in data set [12], 70.9% in data set [17] and 55% in [19].
For the compound `CC(=O)Nc1ccc(O)cc1` [ACETAMINOPHEN], the Toxicity in data set [28] was determined as 0; in [34], 2; in [38] it was 0; in data set [43], 3. In addition, the Total excretion was 0.7% and 0.6% in data set [29]; 0% in [30]; 64% and 58.4% in data set [31]; 13.8% and 13.3% in [32]; 3.5% and 3.8% in data set [33]; 0% in data set [35]. Further, the Total excretion in [36] is 0%; in data set [37], 11.9% and 12.1%; in [39], 0%; in [40], 3.3% and 1.5%; in [41], 0%; in [42], 2.9% and 10.4%.
